ChEMBL document CHEMBL4680175, “Sulfonamide-based ring-fused analogues for CAN508 as novel carbonic anhydrase inhibitors endowed with antitumor activity: Design, synthesis, and in vitro biological evaluation” (Eur J Med Chem, 2020)
The source made the active and inactive calls. No cut-off for these calls is given here.

Tests used:
MCF7 [1] = experiment: Antiproliferative activity against human MCF7 cells measured after 48 hrs under normoxic condition by MTT assay; assay type: functional, cell-based; details: MCF7, 48 h
Carbonic anhydrase 1 = Carbonic anhydrase 1 (Homo sapiens, UniProt P00915); experiment: Inhibition of recombinant human carbonic anhydrase 1 preincubated with enzyme for 15 mins by phenol red dye based stopped flow CO2 hydrase assay
Sequence of Carbonic anhydrase 1 (P00915 whole entry): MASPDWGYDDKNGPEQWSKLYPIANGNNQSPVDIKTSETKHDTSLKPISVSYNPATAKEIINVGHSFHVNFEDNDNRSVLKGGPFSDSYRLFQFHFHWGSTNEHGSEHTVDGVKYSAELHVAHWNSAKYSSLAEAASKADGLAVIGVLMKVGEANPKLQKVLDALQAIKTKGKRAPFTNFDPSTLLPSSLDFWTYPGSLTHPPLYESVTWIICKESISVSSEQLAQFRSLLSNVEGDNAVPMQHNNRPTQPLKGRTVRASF

Carbonic anhydrase 2 = Carbonic anhydrase 2 (Homo sapiens, UniProt P00918); experiment: Inhibition of recombinant human carbonic anhydrase 2 preincubated with enzyme for 15 mins by phenol red dye based stopped flow CO2 hydrase assay
Carbonic anhydrase 9 = Carbonic anhydrase 9 (Homo sapiens, UniProt Q16790); experiment: Inhibition of recombinant human carbonic anhydrase 9 preincubated with enzyme for 15 mins by phenol red dye based stopped flow CO2 hydrase assay
Carbonic anhydrase 12 = Carbonic anhydrase 12 (Homo sapiens, UniProt O43570); experiment: Inhibition of recombinant human carbonic anhydrase 12 preincubated with enzyme for 15 mins by phenol red dye based stopped flow CO2 hydrase assay
Sequence of Carbonic anhydrase 12 (O43570 whole entry): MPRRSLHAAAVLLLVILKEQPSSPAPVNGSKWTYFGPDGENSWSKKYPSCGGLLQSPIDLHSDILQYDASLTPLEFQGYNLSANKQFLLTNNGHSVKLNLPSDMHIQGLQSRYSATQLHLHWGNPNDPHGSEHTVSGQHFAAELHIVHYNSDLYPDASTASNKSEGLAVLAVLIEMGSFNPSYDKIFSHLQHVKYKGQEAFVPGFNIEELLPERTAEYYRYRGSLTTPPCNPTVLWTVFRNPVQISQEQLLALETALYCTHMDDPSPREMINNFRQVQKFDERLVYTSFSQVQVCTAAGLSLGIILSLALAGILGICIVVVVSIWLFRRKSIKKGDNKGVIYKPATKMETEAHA

[2] = target: Cyclin-dependent kinase 2/cyclin E1 (Homo sapiens, UniProt P24941); experiment: Inhibition of CDK2/cyclin E (unknown origin) expressed in baculovirus infected Sf21 insect cells using histone H1 as substrate in presence of [gamma33P]ATP
CDK9/cyclin T1 = CDK9/cyclin T1 (Homo sapiens, UniProt P50750); experiment: Inhibition of human full-length N-terminal GST/His6-tagged CDK9 (1 to 372 residues)/His6-tagged Cyclin-T1 (1 to 726 residues) expressed in sf9 cells using (YSPTSPS)2KK peptide as substrate in presence of [gamma33P]ATP
Sequence of CDK9/cyclin T1 (O60563 whole entry, the tested form may be a part): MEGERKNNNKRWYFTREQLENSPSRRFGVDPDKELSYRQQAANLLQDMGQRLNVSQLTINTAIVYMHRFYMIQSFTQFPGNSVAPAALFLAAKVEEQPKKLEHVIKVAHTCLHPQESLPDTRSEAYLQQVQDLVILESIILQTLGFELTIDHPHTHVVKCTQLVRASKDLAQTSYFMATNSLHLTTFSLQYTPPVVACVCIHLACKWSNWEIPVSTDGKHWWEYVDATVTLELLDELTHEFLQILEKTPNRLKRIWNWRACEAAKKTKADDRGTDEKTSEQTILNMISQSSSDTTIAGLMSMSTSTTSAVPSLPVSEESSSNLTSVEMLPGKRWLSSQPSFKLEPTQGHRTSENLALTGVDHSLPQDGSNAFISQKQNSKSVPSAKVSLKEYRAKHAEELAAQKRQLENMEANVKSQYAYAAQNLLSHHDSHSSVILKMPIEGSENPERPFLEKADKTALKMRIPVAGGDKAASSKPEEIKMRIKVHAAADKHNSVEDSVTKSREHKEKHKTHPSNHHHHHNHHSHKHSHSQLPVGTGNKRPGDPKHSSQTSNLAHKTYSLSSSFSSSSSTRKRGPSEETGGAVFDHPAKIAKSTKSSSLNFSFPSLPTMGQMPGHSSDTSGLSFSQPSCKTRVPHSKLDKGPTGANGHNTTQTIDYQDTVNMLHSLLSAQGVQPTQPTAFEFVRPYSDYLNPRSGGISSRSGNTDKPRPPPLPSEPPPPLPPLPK
Sequence of CDK9/cyclin T1 (P50750 whole entry, the tested form may be a part): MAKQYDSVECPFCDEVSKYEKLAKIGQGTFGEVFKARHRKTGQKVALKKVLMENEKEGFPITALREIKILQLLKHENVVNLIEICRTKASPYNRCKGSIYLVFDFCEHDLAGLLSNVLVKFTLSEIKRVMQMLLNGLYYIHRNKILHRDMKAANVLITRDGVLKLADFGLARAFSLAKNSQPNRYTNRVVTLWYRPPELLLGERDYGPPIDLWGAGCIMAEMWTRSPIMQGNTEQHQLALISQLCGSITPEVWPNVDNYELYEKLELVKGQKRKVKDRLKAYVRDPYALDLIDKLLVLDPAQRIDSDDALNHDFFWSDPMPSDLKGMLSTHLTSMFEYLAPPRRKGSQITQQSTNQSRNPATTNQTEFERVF

CCRF-CEM = experiment: Antitumor activity against human CCRF-CEM cells assessed as cell growth inhibition at 10 uM incubated for 48 hrs by sulforhodamine B assay; assay type: functional; details: read-out: GI
In short: (§1)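 NCI Drug Evaluation Branch protocol: primary single-dose screen at 10 μM across a 57-line human cancer panel. Drug exposure is 48 h. Cell growth and viability are read by sulforhodamine B assay. Data are given as a mean graph of percent growth of treated cells and reported as percentage growth inhibition (GI%).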

HOP-92 = experiment: Antitumor activity against human HOP92 cells assessed as cell growth inhibition at 10 uM incubated for 48 hrs by sulforhodamine B assay; assay type: functional; details: read-out: GI; in short: as §1
NCI-H226 = experiment: Antitumor activity against human NCI-H226 assessed as cell growth inhibition at 10 uM incubated for 48 hrs by sulforhodamine B assay; assay type: functional; details: read-out: GI; in short: as §1
NCI-H322M = experiment: Antitumor activity against human NCI-H322M cells assessed as cell growth inhibition at 10 uM incubated for 48 hrs by sulforhodamine B assay; assay type: functional; details: read-out: GI; in short: as §1
NCI-H522 = experiment: Antitumor activity against human NCI-H522 cells assessed as cell growth inhibition at 10 uM incubated for 48 hrs by sulforhodamine B assay; assay type: functional; details: read-out: GI; in short: as §1
KM12 = experiment: Antitumor activity against human KM12 cells assessed as cell growth inhibition at 10 uM incubated for 48 hrs by sulforhodamine B assay; assay type: functional; details: read-out: GI; in short: as §1
IGROV-1 = experiment: Antitumor activity against human IGROV1 cells assessed as cell growth inhibition at 10 uM incubated for 48 hrs by sulforhodamine B assay; assay type: functional; details: read-out: GI; in short: as §1
A498 = experiment: Antitumor activity against human A498 cells assessed as cell growth inhibition at 10 uM incubated for 48 hrs by sulforhodamine B assay; assay type: functional; details: read-out: GI; in short: as §1
UO-31 = experiment: Antitumor activity against human UO-31 cells assessed as cell growth inhibition at 10 uM incubated for 48 hrs by sulforhodamine B assay; assay type: functional; details: read-out: GI
In short: (§2)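 NCI one-dose screen: 57-cell-line panel exposed at 10 μM for 48 h, Drug Evaluation Branch protocol. Growth and viability read by sulforhodamine B; data given as percent growth inhibition from the mean-graph of percent growth of treated cells.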

RXF 393 = experiment: Antitumor activity against human RXF 393 cells assessed as cell growth inhibition at 10 uM incubated for 48 hrs by sulforhodamine B assay; assay type: functional; details: read-out: GI; in short: as §1
SN12C = experiment: Antitumor activity against human SN12C cells assessed as cell growth inhibition at 10 uM incubated for 48 hrs by sulforhodamine B assay; assay type: functional; details: read-out: GI; in short: as §1
MCF7 [3] = experiment: Antitumor activity against human MCF7 cells assessed as cell growth inhibition at 10 uM incubated for 48 hrs by sulforhodamine B assay; assay type: functional; details: read-out: GI; in short: as §1
T47D = experiment: Antitumor activity against human T-47D cells assessed as cell growth inhibition at 10 uM incubated for 48 hrs by sulforhodamine B assay; assay type: functional; details: read-out: GI; in short: as §2
MDA-MB-468 [4] = experiment: Antitumor activity against human MDA-MB-468 cells assessed as cell growth inhibition at 10 uM incubated for 48 hrs by sulforhodamine B assay; assay type: functional; details: read-out: GI; in short: as §1
MCF7 [5] = experiment: Antiproliferative activity against human MCF7 cells measured after 48 hrs under CoCl2-induced hypoxic condition by MTT assay; assay type: functional, cell-based; details: MCF7, 48 h
MDA-MB-468 [6] = experiment: Antiproliferative activity against human MDA-MB-468 cells measured after 48 hrs under normoxic condition by MTT assay; assay type: functional, cell-based; details: MDA-MB-468, 48 h
MCF7 [7] = experiment: Potency index, ratio of staurosporine IC50 to compound IC50 for antiproliferative activity against human MCF7 cells measured after 48 hrs under normoxic condition by MTT assay; assay type: functional
MCF7 [8] = experiment: Potency index, ratio of staurosporine IC50 to compound IC50 for antiproliferative activity against human MCF7 cells measured after 48 hrs under CoCl2-induced hypoxic condition by MTT assay; assay type: functional
MDA-MB-468 [9] = experiment: Potency index, ratio of staurosporine IC50 to compound IC50 for antiproliferative activity against human MDA-MB-468 cells measured after 48 hrs under normoxic condition by MTT assay; assay type: functional
MDA-MB-468 [10] = experiment: Potency index, ratio of staurosporine IC50 to compound IC50 for antiproliferative activity against human MDA-MB-468 cells measured after 48 hrs under CoCl2-induced hypoxic condition by MTT assay; assay type: functional
MCF7 [11] = experiment: Induction of cell cycle arrest in human MCF7 cells assessed as accumulation at G2/M phase at IC50 concentration incubated for 24 hrs by PI/RNase staining based flow cytometric analysis; assay type: functional
In short: (§3)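 Cells were washed in ice-cold PBS, fixed in ice-cold 70% ethanol, treated with 100 µg/mL RNase and stained with 40 µg/mL PI. DNA content was read by flow cytometry, with sub-G1 compared against control.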

MCF7 [12] = experiment: Induction of cell cycle arrest in human MCF7 cells assessed as decrease in S phase population at IC50 concentration incubated for 24 hrs by PI/RNase staining based flow cytometric analysis; assay type: functional; in short: as §3
MCF7 [13] = experiment: Induction of cell cycle arrest in human MCF7 cells assessed as fold increase in apoptotic cells at sub-G1 phase at IC50 concentration incubated for 24 hrs by PI/RNase staining based flow cytometric analysis relative to control; assay type: functional; in short: as §3
MCF7 [14] = experiment: Induction of apoptosis in human MCF7 cells assessed as early apoptotic cells by Annexin V-FITC/propidium iodide staining based flow cytometric analysis (reference value: 0.47 %); assay type: functional
MCF7 [15] = experiment: Induction of apoptosis in human MCF7 cells assessed as late apoptotic cells by Annexin V-FITC/propidium iodide staining based flow cytometric analysis (reference value: 0.29 %); assay type: functional
MCF7 [16] = experiment: Induction of apoptosis in human MCF7 cells assessed as necrotic cells by Annexin V-FITC/propidium iodide staining based flow cytometric analysis (reference value: 1.3 %); assay type: functional
MCF7 [17] = experiment: Induction of apoptosis in human MCF7 cells assessed as fold increase in apoptotic cells by Annexin V-FITC/propidium iodide staining based flow cytometric analysis relative to control; assay type: functional
MDA-MB-468 [18] = experiment: Antiproliferative activity against human MDA-MB-468 cells measured after 48 hrs under CoCl2-induced hypoxic condition by MTT assay; assay type: functional, cell-based; details: MDA-MB-468, 48 h
NCI/ADR-RES = experiment: Antitumor activity against human NCI/ADR-RES cells assessed as cell growth inhibition at 10 uM incubated for 48 hrs by sulforhodamine B assay; assay type: functional, cell-based; in short: as §1

`N#Cc1c(-c2ccccc2)nc2c(/N=N/c3ccc(S(N)(=O)=O)cc3)c(N)nn2c1N` gave an IC50 (MCF7 [1]) of 0.66 µM, a Ki (Carbonic anhydrase 1) of 2.68 µM and a Ki (Carbonic anhydrase 2) of 0.922 µM. The Ki (Carbonic anhydrase 9) was 0.0335 µM, the Ki (Carbonic anhydrase 12) was 0.0394 µM and the IC50 [2] was greater than 12.5 µM. For the same molecule, the IC50 (CDK9/cyclin T1) was greater than 12.5 µM, the inhibition of growth at 10 µM (CCRF-CEM) was 21% and the inhibition of growth at 10 µM (HOP-92) was 27%. The inhibition of growth at 10 µM (NCI-H226) was 24%, the inhibition of growth at 10 µM (NCI-H322M) was 21% and the inhibition of growth at 10 µM (NCI-H522) was 54%. The inhibition of growth at 10 µM (KM12) was 50%, the inhibition of growth at 10 µM (IGROV-1) was 35% and the inhibition of growth at 10 µM (A498) was 30%. The inhibition of growth at 10 µM (UO-31) was 25%, the inhibition of growth at 10 µM (RXF 393) was 42% and the inhibition of growth at 10 µM (SN12C) was 24%. For the same molecule, the inhibition of growth at 10 µM (MCF7 [3]) was 60%, the inhibition of growth at 10 µM (T47D) was 26% and the inhibition of growth at 10 µM (MDA-MB-468 [4]) was 58%. For the same molecule, the IC50 (MCF7 [5]) was 0.96 µM, the IC50 (MDA-MB-468 [6]) was 1.89 µM and the “Ratio IC50” value (MCF7 [7]) was 5. For the same molecule, the “Ratio IC50” value (MCF7 [8]) was 9, the “Ratio IC50” value (MDA-MB-468 [9]) was 2.3 and the “Ratio IC50” value (MDA-MB-468 [10]) was 6. The Activity (MCF7 [11]) was “Active”, the Activity (MCF7 [12]) was “Active” and the “fold change (FC)” value (MCF7 [13]) was 7. The Activity (MCF7 [14]) was 8.46%, the Activity (MCF7 [15]) was 16.94% and the Activity (MCF7 [16]) was 2.64%. The “fold change (FC)” value (MCF7 [17]) was 26, the IC50 (MDA-MB-468 [18]) was 1.07 µM and the Activity (NCI/ADR-RES) was “inactive”.
